Measurements from ChEMBL document CHEMBL1125212, “Dual-action cephalosporins: cephalosporin 3'-quinolone carbamates” (J Med Chem, 1991).
In brackets after ≈: the same amount, converted by molar mass.

Assays:
Citrobacter freundii = assay: The compound was tested in vitro for minimum inhibitory concentration against Citrobacter Freundii BS-16; format: functional
Summary of the method: (§1)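 Agar dilution on Mueller-Hinton agar using 2-fold serial dilutions, giving final 128 to 0.0156 μg/mL (extended to 0.000977 μg/mL where needed). Inoculum was overnight broth culture diluted 100-fold, about 3×10^4 CFU/spot, applied by replicator. MIC read after overnight incubation at 36 °C.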

Escherichia coli [1] = assay: The compound was tested in vitro for minimum inhibitory concentration against Escherichia coli ATCC 25922; format: functional; summary of the method: as §1
Escherichia coli [2] = assay: Minimum inhibitory concentration required to inhibit the activity of Escherichia coli ATCC 25922; format: functional; summary of the method: as §1
Escherichia coli [3] = assay: Minimum inhibitory concentration required to inhibit the activity of Escherichia coli UB1005; format: functional; summary of the method: as §1
Escherichia coli [4] = assay: The compound was tested in vitro for minimum inhibitory concentration against Escherichia coli 257; format: functional; summary of the method: as §1
Enterococcus faecalis = assay: The compound was tested in vitro for minimum inhibitory concentration against Enterococcus faecalis ATCC 29212; format: functional; summary of the method: as §1
Escherichia coli [5] = assay: The compound was tested in vitro for minimum inhibitory concentration against Escherichia coli TEM-1; format: functional; summary of the method: as §1
Enterobacter cloacae = assay: The compound was tested in vitro for minimum inhibitory concentration against Enterobacter cloacae P99; format: functional
Escherichia coli [6] = assay: Inhibitory activity on replicative DNA biosynthesis in Escherichia coli H560 (permeabilised cells); format: functional, organism-based
Summary of the method: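 E. coli H560 cells permeabilized with toluene. ATP-dependent incorporation of [3H]thymidine into trichloroacetic acid-insoluble material was measured. IC50 taken as the concentration giving 50% inhibition.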

Micrococcus luteus = assay: The compound was tested in vitro for minimum inhibitory concentration against Micrococcus luteus ATCC 9341; format: functional; summary of the method: as §1
Proteus mirabilis = assay: The compound was tested in vitro for minimum inhibitory concentration against Proteus mirabilis 90; format: functional
Summary of the method: (§2)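 Proteus MICs by agar dilution on Mueller-Hinton medium containing 3% agar. Serial 2-fold dilutions gave final 128 to 0.0156 μg/mL (further to 0.000977 μg/mL). Inoculum was overnight broth diluted 100-fold, about 3×10^4 CFU/spot. Plates read after overnight incubation at 36 °C.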

Pseudomonas aeruginosa [7] = assay: The compound was tested in vitro for minimum inhibitory concentration against Pseudomonas aeruginosa 18S/H; format: functional; summary of the method: as §1
Pseudomonas aeruginosa [8] = assay: The compound was tested in vitro for minimum inhibitory concentration against Pseudomonas aeruginosa 8780; format: functional; summary of the method: as §1
Proteus vulgaris = assay: The compound was tested in vitro for minimum inhibitory concentration against Proteus vulgaris 1028 BC; format: functional; summary of the method: as §2
Staphylococcus aureus [9] = assay: The compound was tested in vitro for minimum inhibitory concentration against Staphylococcus aureus 67-0; format: functional; summary of the method: as §1
Staphylococcus aureus [10] = assay: The compound was tested in vitro for minimum inhibitory concentration against Staphylococcus aureus 753; format: functional; summary of the method: as §1
Streptococcus pyogenes = assay: The compound was tested in vitro for minimum inhibitory concentration against Streptococcus pyogenes; format: functional
Summary of the method: (§3)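 Streptococci tested by agar dilution on brain heart infusion agar with 20 units/mL bovine liver catalase. Final drug range 128 to 0.0156 μg/mL by 2-fold steps, extended to 0.000977 μg/mL when required. Inoculum about 3×10^4 CFU/spot from overnight broth diluted 100-fold. MIC after overnight incubation at 36 °C.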

Serratia marcescens = assay: The compound was tested in vitro for minimum inhibitory concentration against Serratia marcescens 1071; format: functional; summary of the method: as §1
Streptococcus pneumoniae = assay: The compound was tested in vitro for minimum inhibitory concentration against Streptococcus pneumoniae 6301; format: functional; summary of the method: as §3
Staphylococcus aureus [11] = assay: The compound was tested in vitro for minimum inhibitory concentration against Staphylococcus aureus smith; format: functional; summary of the method: as §1
Klebsiella pneumoniae = assay: The compound was tested in vitro for minimum inhibitory concentration against Klebsiella pneumoniae A; format: functional; summary of the method: as §1
Escherichia coli [12] = assay: Minimum inhibitory concentration for inhibition of [14C]- Pen G binding to Escherichia coli UB1005; format: functional
Summary of the method: (§4)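 Membranes from sonicated E. coli UB1005 were solubilized. Binding to penicillin-binding proteins was measured as inhibition of [14C]penicillin G binding.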

Escherichia coli [13] = assay: The compound was evaluated for the inhibition of [14C]- Pen G binding to Escherichia coli UB1005 penicillin-binding protein 1a 90 kDa.; summary of the method: as §4
Escherichia coli [14] = assay: The compound was evaluated for the inhibition of [14C]- Pen G binding to Escherichia coli UB1005 penicillin-binding protein 1b 90 kDa.; summary of the method: as §4
Escherichia coli [15] = assay: The compound was evaluated for the inhibition of [14C]- Pen G binding to Escherichia coli UB1005 penicillin-binding protein 2 66 kDa.; summary of the method: as §4
Escherichia coli [16] = assay: The compound was evaluated for the inhibition of [14C]- Pen G binding to Escherichia coli UB1005 penicillin-binding protein 3 60 kDa.; summary of the method: as §4

MIC (Escherichia coli [1]) [µg/mL] | MIC (Escherichia coli [2]) [µg/mL] | MIC (Escherichia coli [3]) [µg/mL] | MIC (Escherichia coli [4]) [µg/mL] | MIC (Enterococcus faecalis) [µg/mL] | MIC (Escherichia coli [5]) [µg/mL] | MIC (Enterobacter cloacae) [µg/mL] | IC50 (Escherichia coli [6]) [µg/mL] | MIC (Micrococcus luteus) [µg/mL] | MIC (Proteus mirabilis) [µg/mL] | MIC (Pseudomonas aeruginosa [7]) [µg/mL] | MIC (Pseudomonas aeruginosa [8]) [µg/mL] | MIC (Proteus vulgaris) [µg/mL] | MIC (Staphylococcus aureus [9]) [µg/mL] | MIC (Staphylococcus aureus [10]) [µg/mL] | MIC (Streptococcus pyogenes) [µg/mL] | MIC (Serratia marcescens) [µg/mL] | MIC (Streptococcus pneumoniae) [µg/mL] | MIC (Staphylococcus aureus [11]) [µg/mL] | MIC (Klebsiella pneumoniae) [µg/mL] | also measured | SMILES
0.031 (≈ 0.043 µM) | 0.03 (≈ 0.0416 µM) | 1 (≈ 1.39 µM) | 0.031 (≈ 0.043 µM) | 4 (≈ 5.54 µM) | 0.031 (≈ 0.043 µM) | < 0.016 | 4 (≈ 5.54 µM) | 0.031 (≈ 0.043 µM) | 0.25 (≈ 0.346 µM) | 0.5 (≈ 0.693 µM) | 1 (≈ 1.39 µM) | 0.063 (≈ 0.0873 µM) | 2 (≈ 2.77 µM) | 0.5 (≈ 0.693 µM) | < 0.016 | 0.125 (≈ 0.173 µM) | 0.031 (≈ 0.043 µM) | 0.25 (≈ 0.346 µM) | 0.063 (≈ 0.0873 µM) | MIC (Citrobacter freundii): 0.031 µg/mL (≈ 0.043 µM) | O=C(O)C1=C(COC(=O)N2CCN(c3cc4c(cc3F)c(=O)c(C(=O)O)cn4C3CC3)CC2)CS[C@@H]2[C@H](NC(=O)C(O)c3ccccc3)C(=O)N12 (some centres undefined)
0.063 (≈ 0.0747 µM) | 0.06 (≈ 0.0712 µM) | 1 (≈ 1.19 µM) | 0.063 (≈ 0.0747 µM) | 1 (≈ 1.19 µM) | 0.063 (≈ 0.0747 µM) | 0.63 (≈ 0.747 µM) | 2 (≈ 2.37 µM) | 1 (≈ 1.19 µM) | 0.25 (≈ 0.297 µM) | 1 (≈ 1.19 µM) | 1 (≈ 1.19 µM) | 0.125 (≈ 0.148 µM) | 4 (≈ 4.75 µM) | 4 (≈ 4.75 µM) | 0.25 (≈ 0.297 µM) | 0.5 (≈ 0.593 µM) | 0.25 (≈ 0.297 µM) | 1 (≈ 1.19 µM) | 0.25 (≈ 0.297 µM) | MIC (Citrobacter freundii): 0.125 µg/mL (≈ 0.148 µM); MIC (Escherichia coli [12]): 1 µg/mL (≈ 1.19 µM); Inhibitory concentration (Escherichia coli [13]): 100 µg/mL; Inhibitory concentration (Escherichia coli [14]): 10 µg/mL; Inhibitory concentration (Escherichia coli [15]): > 100 µg/mL; Inhibitory concentration (Escherichia coli [16]): < 0.1 µg/mL | CC(C)(O/N=C(\C(=O)N[C@@H]1C(=O)N2C(C(=O)O)=C(COC(=O)N3CCN(c4cc5c(cc4F)c(=O)c(C(=O)O)cn5C4CC4)CC3)CS[C@H]12)c1csc(N)n1)C(=O)O
0.063 (≈ 0.0873 µM) | 0.06 (≈ 0.0831 µM) | 2 (≈ 2.77 µM) | 0.063 (≈ 0.0873 µM) | 4 (≈ 5.54 µM) | 0.063 (≈ 0.0873 µM) | 0.031 (≈ 0.043 µM) | 4.2 (≈ 5.82 µM) | 0.031 (≈ 0.043 µM) | 0.125 (≈ 0.173 µM) | 0.5 (≈ 0.693 µM) | 1 (≈ 1.39 µM) | 0.125 (≈ 0.173 µM) | 4 (≈ 5.54 µM) | 4 (≈ 5.54 µM) | 0.031 (≈ 0.043 µM) | 0.25 (≈ 0.346 µM) | 0.031 (≈ 0.043 µM) | 0.25 (≈ 0.346 µM) | 0.25 (≈ 0.346 µM) | MIC (Citrobacter freundii): 0.063 µg/mL (≈ 0.0873 µM); MIC (Escherichia coli [12]): 2 µg/mL (≈ 2.77 µM); Inhibitory concentration (Escherichia coli [13]): > 100 µg/mL; Inhibitory concentration (Escherichia coli [14]): > 100 µg/mL; Inhibitory concentration (Escherichia coli [15]): > 100 µg/mL; Inhibitory concentration (Escherichia coli [16]): > 100 µg/mL | O=C(COc1ccccc1)N[C@@H]1C(=O)N2C(C(=O)O)=C(COC(=O)N3CCN(c4cc5c(cc4F)c(=O)c(C(=O)O)cn5C4CC4)CC3)CS[C@H]12
0.063 (≈ 0.0774 µM) | 0.06 (≈ 0.0737 µM) | 1 (≈ 1.23 µM) | 0.063 (≈ 0.0774 µM) | 0.5 (≈ 0.614 µM) | 0.063 (≈ 0.0774 µM) | 0.063 (≈ 0.0774 µM) | 1.2 (≈ 1.47 µM) | 0.063 (≈ 0.0774 µM) | 0.5 (≈ 0.614 µM) | 1 (≈ 1.23 µM) | 2 (≈ 2.46 µM) | 0.063 (≈ 0.0774 µM) | 4 (≈ 4.92 µM) | 2 (≈ 2.46 µM) | 0.031 (≈ 0.0381 µM) | 0.125 (≈ 0.154 µM) | 0.031 (≈ 0.0381 µM) | 1 (≈ 1.23 µM) | 0.125 (≈ 0.154 µM) | MIC (Escherichia coli [12]): 1 µg/mL (≈ 1.23 µM); Inhibitory concentration (Escherichia coli [13]): 2 µg/mL; Inhibitory concentration (Escherichia coli [14]): 10 µg/mL; Inhibitory concentration (Escherichia coli [15]): 100 µg/mL; Inhibitory concentration (Escherichia coli [16]): < 0.1 µg/mL | NC(=O)CO/N=C(\C(=O)N[C@@H]1C(=O)N2C(C(=O)O)=C(COC(=O)N3CCN(c4cc5c(cc4F)c(=O)c(C(=O)O)cn5C4CC4)CC3)CS[C@H]12)c1csc(N)n1
0.063 (≈ 0.0709 µM) | 0.06 (≈ 0.0675 µM) | 1 (≈ 1.13 µM) | 0.063 (≈ 0.0709 µM) | 4 (≈ 4.5 µM) | 0.063 (≈ 0.0709 µM) | 0.031 (≈ 0.0349 µM) | 9 (≈ 10.1 µM) | 0.125 (≈ 0.141 µM) | 1 (≈ 1.13 µM) | 1 (≈ 1.13 µM) | 2 (≈ 2.25 µM) | 0.063 (≈ 0.0709 µM) | 4 (≈ 4.5 µM) | 1 (≈ 1.13 µM) | 0.063 (≈ 0.0709 µM) | 0.125 (≈ 0.141 µM) | 0.031 (≈ 0.0349 µM) | 0.5 (≈ 0.563 µM) | 0.125 (≈ 0.141 µM) | MIC (Citrobacter freundii): 0.063 µg/mL (≈ 0.0709 µM); MIC (Escherichia coli [12]): 1 µg/mL (≈ 1.13 µM); Inhibitory concentration (Escherichia coli [13]): 10 µg/mL; Inhibitory concentration (Escherichia coli [14]): 10 µg/mL; Inhibitory concentration (Escherichia coli [15]): > 100 µg/mL; Inhibitory concentration (Escherichia coli [16]): 0.5 µg/mL | CCN1CCN(C(=O)NC(C(=O)N[C@@H]2C(=O)N3C(C(=O)O)=C(COC(=O)N4CCN(c5cc6c(cc5F)c(=O)c(C(=O)O)cn6C5CC5)CC4)CS[C@H]23)c2ccccc2)C(=O)C1=O (some centres undefined)
